# Measured values published in article PMC5084759 (British Journal of Haematology, 2016).
# How the values were obtained:
# [1] = ref Gupta et al, 2013; cited from earlier work
# [2] = Safety and tolerability: adverse events; type: in vivo, human; settings: for On-study deaths: first dose to 30 d after last dose
# Summary of the method: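 The safety population was all patients given ≥1 dose: a single 3 mg dose in Part A, then optional Part B dosing at 4, 3 or 2·3 mg on days 1, 8 and 15 of 28-d cycles, with or without dexamethasone. AEs, including SAEs, were recorded throughout treatment up to 30 d after the last dose and graded by NCI CTCAE v4.03.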
# [3] = system: relapsed and/or refractory multiple myeloma; assay: Myeloma disease response; type: in vivo, human
# Summary of the method: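 Part B dosing was oral ixazomib 4, 3 or 2·3 mg on days 1, 8 and 15 of 28-d cycles. Some patients also received dexamethasone 40 mg (20 mg if >75 years) on days 1, 8, 15 and 22 at investigator discretion. Investigators assessed response by IMWG uniform criteria across all cycles, with one bone marrow assessment to document CR. DOR ran from first CR/VGPR/PR to first progression.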
# [4] = Single-dose plasma pharmacokinetics of oral ixazomib; type: in vivo, human; settings: for Total AUC0-last, geometric mean (% CV): single 3 mg oral dose
# Summary of the method: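 Groups were CrCl ≥90 or <30 ml/min (Cockcroft–Gault) or on haemodialysis. Each patient took a single oral 3 mg dose fasted with about 240 ml water. Plasma was sampled pre-dose to 336 h and assayed by LC-MS/MS (0·5–500 ng/ml). Cmax and AUC0-last came from non-compartmental analysis. Group ratios of geometric means (90% CI) came from ANOVA on log-transformed parameters, with normal function as reference.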
# [5] = CrCl 30-89 ml/min; ref Gupta et al, 2015b; cited from earlier work
# [6] = Stability of ixazomib in dialysate fluid; type: physicochemical; settings: dialysate fluid used in haemodialysis
# CYP3A = settings: supra-therapeutic concentrations; ref unpublished observations; cited from earlier work
# [7] = Haemodialysis clearance, pre- and post-dialyser plasma samples in ESRD patients; type: in vivo, human
# CYP1A2 = settings: supra-therapeutic concentrations; ref unpublished observations; cited from earlier work
# [8] = severe RI/ESRD patients versus patients with normal renal function
structure (smiles),measurement,setting,value
CC(C)C[C@H](NC(=O)CNC(=O)c1cc(Cl)ccc1Cl)B(O)O [ixazomib],PK interaction between ixazomib and dexamethasone,[1],no PK interaction
same,Any TEAE,[2]; ESRD (N = 7),6 (86) n (%)
same,"Any TEAE, Grade ≥3",[2]; ESRD (N = 7),4 (57) n (%)
same,Drug-related SAE,[2]; ESRD (N = 7),0 n (%)
same,SAE,[2]; ESRD (N = 7),3 (43) n (%)
same,Study drug-related TEAE,[2]; ESRD (N = 7),4 (57) n (%)
same,"Study drug-related TEAE, Grade ≥3",[2]; ESRD (N = 7),1 (14) n (%)
same,TEAE resulting in ixazomib discontinuation,[2]; ESRD (N = 7),0 n (%)
same,TEAE resulting in ixazomib dose reduction,[2]; ESRD (N = 7),0 n (%)
same,TEAE: Anaemia,[2]; ESRD (N = 7),2 (29) n (%)
same,TEAE: Arthralgia,[2]; ESRD (N = 7),1 (14) n (%)
same,TEAE: Constipation,[2]; ESRD (N = 7),1 (14) n (%)
same,TEAE: Diarrhoea,[2]; ESRD (N = 7),1 (14) n (%)
same,TEAE: Dizziness,[2]; ESRD (N = 7),1 (14) n (%)
same,TEAE: Dyspnoea,[2]; ESRD (N = 7),1 (14) n (%)
same,TEAE: Fatigue,[2]; ESRD (N = 7),1 (14) n (%)
same,TEAE: Hypotension,[2]; ESRD (N = 7),1 (14) n (%)
same,TEAE: Nausea,[2]; ESRD (N = 7),2 (29) n (%)
same,TEAE: Peripheral oedema,[2]; ESRD (N = 7),0 n (%)
same,TEAE: URT infection,[2]; ESRD (N = 7),1 (14) n (%)
same,TEAE: Vomiting,[2]; ESRD (N = 7),2 (29) n (%)
same,On-study deaths,[2]; ESRD (N = 7),1 (14) n (%)
same,Dose reductions for ixazomib or dexamethasone,[2]; ESRD group,no dose reductions
same,Incidence of AE anaemia,[2]; ESRD group,29%
same,Incidence of grade ≥3 AEs,[2]; ESRD group,57%
same,Incidence of serious AEs,[2]; ESRD group,43%
same,"On-study deaths, number",[2]; ESRD group,1
same,Investigator-attributed drug-related anaemia,[2]; ESRD patients,0%
same,Incidence of TEAE anaemia,[2]; all 41 patients,22%
same,Incidence of TEAE diarrhoea,[2]; all 41 patients,39%
same,Incidence of TEAE fatigue,[2]; all 41 patients,29%
same,Incidence of TEAE nausea,[2]; all 41 patients,34%
same,Incidence of TEAE vomiting,[2]; all 41 patients,32%
same,Incidence of grade ≥3 TEAE anaemia,[2]; all 41 patients,15%
same,Incidence of grade ≥3 TEAE decreased platelet count,[2]; all 41 patients,7%
same,Incidence of grade ≥3 TEAE hypotension,[2]; all 41 patients,7%
same,Patients with a TEAE of any grade,[2]; all 41 patients,95%
same,Patients who developed peripheral neuropathy,[2]; all 41 patients (six patients),15%
same,Incidence of study drug-related TEAE diarrhoea,[2]; all patients,29%
same,Incidence of study drug-related TEAE nausea,[2]; all patients,29%
same,"On-study deaths, number",[2]; all patients,three
same,Patients with at least 1 TEAE,[2]; four patients with solid tumours (three patients),75%
same,Any TEAE,[2]; normal renal function (N = 20),19 (95) n (%)
same,"Any TEAE, Grade ≥3",[2]; normal renal function (N = 20),9 (45) n (%)
same,Drug-related SAE,[2]; normal renal function (N = 20),3 (15) n (%)
same,SAE,[2]; normal renal function (N = 20),3 (15) n (%)
same,Study drug-related TEAE,[2]; normal renal function (N = 20),16 (80) n (%)
same,"Study drug-related TEAE, Grade ≥3",[2]; normal renal function (N = 20),7 (35) n (%)
same,TEAE resulting in ixazomib discontinuation,[2]; normal renal function (N = 20),2 (10) n (%)
same,TEAE resulting in ixazomib dose reduction,[2]; normal renal function (N = 20),4 (20) n (%)
same,TEAE: Anaemia,[2]; normal renal function (N = 20),1 (5) n (%)
same,TEAE: Arthralgia,[2]; normal renal function (N = 20),3 (15) n (%)
same,TEAE: Constipation,[2]; normal renal function (N = 20),5 (25) n (%)
same,TEAE: Diarrhoea,[2]; normal renal function (N = 20),9 (45) n (%)
same,TEAE: Dizziness,[2]; normal renal function (N = 20),1 (5) n (%)
same,TEAE: Dyspnoea,[2]; normal renal function (N = 20),2 (10) n (%)
same,TEAE: Fatigue,[2]; normal renal function (N = 20),5 (25) n (%)
same,TEAE: Hypotension,[2]; normal renal function (N = 20),1 (5) n (%)
same,TEAE: Nausea,[2]; normal renal function (N = 20),7 (35) n (%)
same,TEAE: Peripheral oedema,[2]; normal renal function (N = 20),2 (10) n (%)
same,TEAE: URT infection,[2]; normal renal function (N = 20),5 (25) n (%)
same,TEAE: Vomiting,[2]; normal renal function (N = 20),6 (30) n (%)
same,On-study deaths,[2]; normal renal function (N = 20),0 n (%)
same,AEs leading to ixazomib discontinuations,[2]; normal renal function group,10%
same,AEs leading to ixazomib dose reductions,[2]; normal renal function group,20%
same,Incidence of AE anaemia,[2]; normal renal function group,5%
same,Incidence of grade ≥3 AEs,[2]; normal renal function group,45%
same,Incidence of serious AEs,[2]; normal renal function group,15%
same,Investigator-attributed drug-related anaemia,[2]; normal renal function group,5%
same,Any TEAE,[2]; severe RI (N = 14),14 (100) n (%)
same,"Any TEAE, Grade ≥3",[2]; severe RI (N = 14),11 (79) n (%)
same,Drug-related SAE,[2]; severe RI (N = 14),2 (14) n (%)
same,SAE,[2]; severe RI (N = 14),6 (43) n (%)
same,Study drug-related TEAE,[2]; severe RI (N = 14),12 (86) n (%)
same,"Study drug-related TEAE, Grade ≥3",[2]; severe RI (N = 14),7 (50) n (%)
same,TEAE resulting in ixazomib discontinuation,[2]; severe RI (N = 14),4 (29) n (%)
same,TEAE resulting in ixazomib dose reduction,[2]; severe RI (N = 14),4 (29) n (%)
same,TEAE: Anaemia,[2]; severe RI (N = 14),6 (43) n (%)
same,TEAE: Arthralgia,[2]; severe RI (N = 14),2 (14) n (%)
same,TEAE: Constipation,[2]; severe RI (N = 14),3 (21) n (%)
same,TEAE: Diarrhoea,[2]; severe RI (N = 14),6 (43) n (%)
same,TEAE: Dizziness,[2]; severe RI (N = 14),4 (29) n (%)
same,TEAE: Dyspnoea,[2]; severe RI (N = 14),3 (21) n (%)
same,TEAE: Fatigue,[2]; severe RI (N = 14),6 (43) n (%)
same,TEAE: Hypotension,[2]; severe RI (N = 14),3 (21) n (%)
same,TEAE: Nausea,[2]; severe RI (N = 14),5 (36) n (%)
same,TEAE: Peripheral oedema,[2]; severe RI (N = 14),4 (29) n (%)
same,TEAE: URT infection,[2]; severe RI (N = 14),1 (7) n (%)
same,TEAE: Vomiting,[2]; severe RI (N = 14),5 (36) n (%)
same,On-study deaths,[2]; severe RI (N = 14),2 (14) n (%)
same,AEs leading to ixazomib discontinuations,[2]; severe RI group,29%
same,AEs leading to ixazomib dose reductions,[2]; severe RI group,29%
same,Incidence of AE anaemia,[2]; severe RI group,43%
same,Incidence of grade ≥3 AEs,[2]; severe RI group,79%
same,Incidence of serious AEs,[2]; severe RI group,43%
same,Investigator-attributed drug-related anaemia,[2]; severe RI group,29%
same,"On-study deaths, number",[2]; severe RI group,2
same,Any TEAE,[2]; total (N = 41),39 (95) n (%)
same,"Any TEAE, Grade ≥3",[2]; total (N = 41),24 (59) n (%)
same,Drug-related SAE,[2]; total (N = 41),5 (12) n (%)
same,SAE,[2]; total (N = 41),12 (29) n (%)
same,Study drug-related TEAE,[2]; total (N = 41),32 (78) n (%)
same,"Study drug-related TEAE, Grade ≥3",[2]; total (N = 41),15 (37) n (%)
same,TEAE resulting in ixazomib discontinuation,[2]; total (N = 41),6 (15) n (%)
same,TEAE resulting in ixazomib dose reduction,[2]; total (N = 41),8 (20) n (%)
same,TEAE: Anaemia,[2]; total (N = 41),9 (22) n (%)
same,TEAE: Arthralgia,[2]; total (N = 41),6 (15) n (%)
same,TEAE: Constipation,[2]; total (N = 41),9 (22) n (%)
same,TEAE: Diarrhoea,[2]; total (N = 41),16 (39) n (%)
same,TEAE: Dizziness,[2]; total (N = 41),6 (15) n (%)
same,TEAE: Dyspnoea,[2]; total (N = 41),6 (15) n (%)
same,TEAE: Fatigue,[2]; total (N = 41),12 (29) n (%)
same,TEAE: Hypotension,[2]; total (N = 41),5 (12) n (%)
same,TEAE: Nausea,[2]; total (N = 41),14 (34) n (%)
same,TEAE: Peripheral oedema,[2]; total (N = 41),6 (15) n (%)
same,TEAE: URT infection,[2]; total (N = 41),7 (17) n (%)
same,TEAE: Vomiting,[2]; total (N = 41),13 (32) n (%)
same,On-study deaths,[2]; total (N = 41),3 (7) n (%)
same,Patients with a response,[3]; normal renal function or ESRD groups (3 and 4 response-evaluable),no patients
same,Patients with a PR,"[3]; severe RI, 11 response-evaluable",five
same,"Total systemic exposure, higher versus normal renal function",[4]; [8],39%
same,"Unbound systemic exposure, higher versus normal renal function",[4]; [8],38%
same,"Total AUC0-last, geometric mean (% CV)",[4]; ESRD (n = 6),783 (35) h·ng/ml
same,"Total AUC0-last, geometric mean (% CV)",[4]; normal renal function (n = 15),575 (38) ^c h·ng/ml
same,"Total AUC0-last, geometric mean (% CV)",[4]; severe RI (n = 10),813 (51) ^d h·ng/ml
same,Ixazomib clearance in patients with mild or moderate RI,[5],not altered
same,Stability in dialysate,[6],instability
same,Contribution to in vitro metabolism of ixazomib,CYP3A,primary contributors
same,Haemodialysis clearance as share of overall systemic clearance,[7]; ESRD patients requiring haemodialysis,less than 10%
same,Ixazomib concentrations in pre- versus post-dialyser samples,"[7]; ESRD patients, 4-h haemodialysis session about 24-28 h after dose",similar
same,clearance,"[7]; human, plasma, oral, 3 mg",< 2 mL/min
same,Contribution to in vitro metabolism of ixazomib,CYP1A2,primary contributors
